{"data": "Measured values of several laboratories", "target": "Rhodopsin kinase GRK7 (GRK7, Homo sapiens, UniProt Q8WTQ7)", "Sequence (Q8WTQ7 1-553, as in one of the studies)": "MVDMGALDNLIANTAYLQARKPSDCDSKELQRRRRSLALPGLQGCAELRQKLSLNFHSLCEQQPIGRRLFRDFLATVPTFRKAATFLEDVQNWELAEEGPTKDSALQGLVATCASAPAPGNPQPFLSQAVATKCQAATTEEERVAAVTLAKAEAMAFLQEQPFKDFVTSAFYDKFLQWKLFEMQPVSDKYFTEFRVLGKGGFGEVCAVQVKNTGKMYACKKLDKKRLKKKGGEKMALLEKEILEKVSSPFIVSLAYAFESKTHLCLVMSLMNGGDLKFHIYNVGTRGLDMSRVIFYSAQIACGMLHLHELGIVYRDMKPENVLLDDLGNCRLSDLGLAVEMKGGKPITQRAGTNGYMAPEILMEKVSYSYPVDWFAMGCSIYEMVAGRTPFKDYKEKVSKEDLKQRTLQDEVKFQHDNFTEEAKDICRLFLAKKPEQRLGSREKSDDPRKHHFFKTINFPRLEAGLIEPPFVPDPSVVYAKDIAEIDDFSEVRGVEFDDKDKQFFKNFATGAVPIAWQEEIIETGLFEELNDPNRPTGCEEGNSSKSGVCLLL", "note": "Protocols differ between the studies behind these lines."}
{"SMILES": "Cc1cnc(Nc2ccc(C(=O)N3CCC(N4CCCC4)CC3)cc2)nc1-c1cc2ccccc2s1", "read-out": "binding", "method": "competition with immobilised ligand", "concentration": "1 µM", "remaining binding [%]": 29}
{"SMILES": "CC1CCCN1c1nccc(-c2cnn3ncccc23)n1 (stereo not shown)", "read-out": "binding", "concentration": "1 µM", "remaining binding [%]": 100}
{"SMILES": "C=CC(=O)N1CCC(C(=O)NCC(=O)N2CCN(c3nc(-c4cnc(N)nc4C(F)F)nc(N4CCOCC4)n3)CC2)CC1", "read-out": "binding", "method": "competition with immobilised ligand", "concentration": "1 µM", "remaining binding [%]": 87}
{"SMILES": "COc1ccnn2ncc(-c3ccnc(N(C)C)n3)c12", "read-out": "binding", "concentration": "1 µM", "remaining binding [%]": 94}
{"SMILES": "O=C(Nc1c[nH]nc1C(=O)NC1CCNCC1)c1cc(F)cc(F)c1", "read-out": "binding", "method": "competition with immobilised ligand", "concentration": "1 µM", "remaining binding [%]": 84}
{"SMILES": "COc1cnc(Nc2cccc(S(N)(=O)=O)c2)nc1N1CCN(c2ccccc2)C(=O)C1", "read-out": "binding", "method": "competition with immobilised ligand", "concentration": "1 µM", "remaining binding [%]": 61}
{"SMILES": "CN(C)CC#Cc1ccc(OCCCc2sc(N3CCc4cccc(C(=O)Nc5nc6ccccc6s5)c4C3)nc2C(=O)O)c(F)c1", "read-out": "cell-free assay", "method": "competition with immobilised ligand", "concentration": "1 µM", "remaining binding [%]": 97}
{"SMILES": "C[C@@H](c1ccc(-n2cnc3c(N)ncnc32)cc1)N1CCc2nn(C)c(Cc3ccccc3)c2C1=O", "read-out": "binding", "method": "competition with immobilised ligand", "concentration": "0.1 µM", "remaining binding [%]": 72}
{"SMILES": "FC(F)(F)c1ccc2c(c1)nc(-c1cccnc1)n2C1CC1", "read-out": "cell-free assay", "method": "competition with immobilised ligand", "concentration": "1 µM", "remaining binding [%]": 81}
{"SMILES": "c1cnn2ncc(-c3ccnc(N4CCC45COC5)n3)c2c1", "read-out": "binding", "concentration": "1 µM", "remaining binding [%]": 66}
{"SMILES": "CNC(=O)[C@@H]1CC[C@@H](n2c(-c3ccc4cnccc4c3)nc3ccc(C(=O)NCc4cccc(C(N)=O)c4)cc32)C1", "read-out": "binding", "method": "competition with immobilised ligand", "concentration": "1 µM", "remaining binding [%]": 100}
{"SMILES": "C[C@H](c1ccc(F)cc1)N(Cc1cccc(C(=O)O)c1)C(=O)c1cnc2ccccc2c1", "read-out": "cell-free assay", "method": "competition with immobilised ligand", "concentration": "1 µM", "remaining binding [%]": 100}
{"SMILES": "N[C@@H]1CCN(c2nccc(-c3cnn4ncccc34)n2)C1", "read-out": "binding", "concentration": "1 µM", "remaining binding [%]": 100}
{"SMILES": "O=C(c1ccc(Nc2ncc(Cl)c(-c3ccc(Cl)s3)n2)cc1)N1CCC(N2CCCC2)CC1", "read-out": "binding", "method": "competition with immobilised ligand", "concentration": "1 µM", "remaining binding [%]": 84}
{"SMILES": "CN(C)c1nccc(-c2cnn3ncccc23)n1", "read-out": "binding", "concentration": "1 µM", "remaining binding [%]": 100}
{"SMILES": "O=S(=O)(NC1CCC(c2cc(F)ccc2F)(S(=O)(=O)c2ccc(Cl)cc2)CC1)C(F)(F)F (stereo not shown)", "read-out": "cell-free assay", "method": "competition with immobilised ligand", "concentration": "1 µM", "remaining binding [%]": 100}
{"SMILES": "COc1ncc2cc3ccccc3nc2c1C#N", "read-out": "cell-free assay", "method": "competition with immobilised ligand", "concentration": "5 µM", "remaining binding [%]": 100}
{"SMILES": "CN(C)c1nccc(-c2cnc3ncccn23)n1", "read-out": "binding", "concentration": "1 µM", "remaining binding [%]": 41}
{"SMILES": "COc1cc(-c2cn(C3CCc4c(F)cccc4N(CC(F)(F)F)C3=O)nn2)ccc1-n1cnc(C)c1 (stereo not shown)", "read-out": "cell-free assay", "method": "competition with immobilised ligand", "concentration": "1 µM", "remaining binding [%]": 100}
{"SMILES": "O=C(c1ccc(Nc2nccc(-c3cc4ccccc4s3)n2)cc1)N1CCC(N2CCCC2)CC1", "read-out": "binding", "method": "competition with immobilised ligand", "concentration": "1 µM", "remaining binding [%]": 79}
{"SMILES": "O=C(NCCCC1CCCCC1)c1ccc(CNC(=O)c2cnn(-c3ccccc3)c2C(F)(F)F)cc1", "read-out": "cell-free assay", "method": "competition with immobilised ligand", "concentration": "0.1 µM", "remaining binding [%]": 100}
{"SMILES": "Cc1cnn2ncc(-c3ccnc(N(C)C)n3)c2c1", "read-out": "binding", "concentration": "1 µM", "remaining binding [%]": 84}
